Most compounds without a hit are left out; they make up all but 0.95% or so of the library.
ABCB1 inh = human ABCB1 inhibition, ABCG2 as counter-screen; P08183; CCRF-Adr cells, JC-1 efflux, flow cytometry; inhibition, % at 6.6 µM; 0.067% of 190,000 active; AID 1326; in the data active = inhibition above about 40%;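 also: 0% = vehicle and 100% = reference inhibitor; higher value means more JC-1 retained so stronger ABCB1 efflux block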
ABCG2 inh = inhibitors of human ABCG2 transporter, ABCB1 counter-screen; Q9UNQ0; IgMXP3 cells, JC-1 efflux, flow cytometry; inhibition, % at 6.6 µM; 0.1% of 190,000 active; AID 1325;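 active = inhibition above 80%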;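 also: 0% = DMSO and 100% = nicardipine control wells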
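Times: 10 min at 25 °C | Test system: Two drug-resistant human cell lines, ABCG2 and ABCB1 | Quantity: 3 million cells/mL final, two lines in 1:1 ratio | Signal: Flow cytometry, 530 nm JC-1 signal | Dosing: Compound at 6.6 µM | Controls: Nicardipine and DMSO wells | Reagent: JC-1 as fluorescent efflux pump substrate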
Arbovirus anti = antivirals against arbovirus infection; arbovirus infection cell-based antiviral screen; inhibition, % at 10 µM; 0.37% of 200,000 active; AID 1251; in the data active = inhibition above about 30%
Furin inh = human furin inhibition; P09958; purified furin, fluorogenic substrate cleavage; inhibition, % at 20 µM or 30 µM; 0.061% of 220,000 active; AID 463115; in the data active = inhibition above about 25%
p47phox inh = inhibitors of human p47phox binding. 0.53% of 220,000 active. p47phox/p22phox peptide binding, fluorescence polarization, 2 h. inhibition, % at 24.7 µM. AID 1274;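 active = inhibition above about 30%, limit read from the data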;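 also: 0% = p47phox with labelled peptide and 100% = labelled peptide alone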
Target sequence (P14598 whole entry, looked up): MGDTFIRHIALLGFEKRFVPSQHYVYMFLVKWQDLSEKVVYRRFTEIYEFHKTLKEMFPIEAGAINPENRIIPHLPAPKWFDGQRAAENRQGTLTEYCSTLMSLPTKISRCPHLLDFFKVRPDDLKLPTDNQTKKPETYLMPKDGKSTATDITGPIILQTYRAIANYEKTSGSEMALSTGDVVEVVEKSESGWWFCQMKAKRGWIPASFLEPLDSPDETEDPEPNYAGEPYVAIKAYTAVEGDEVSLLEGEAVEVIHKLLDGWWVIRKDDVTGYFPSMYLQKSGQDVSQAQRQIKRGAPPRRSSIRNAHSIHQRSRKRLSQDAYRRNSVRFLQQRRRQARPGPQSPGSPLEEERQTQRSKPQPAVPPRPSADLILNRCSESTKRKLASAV
HSV replic up = increases HSV replication in cells | HSV replication augmentation in cells, fold increase | maximum fold increase | 0.005% of 220,000 active; in the data active = maximum fold increase above about 1.5; inconclusive = no clear call, values can overlap the other calls; tested in PC3 cells
Active calls of the source: *; i = inactive; ? = inconclusive; . = no result given; + = active, no number.

SMILES	ABCB1 inh	ABCG2 inh	Arbovirus anti	Furin inh	p47phox inh	HSV replic up
Cc1ccc(C(=O)N2c3ccccc3CC2C)o1 (stereo not drawn)	1.4	11.7	-4.6	-18.8	41.1*	i
CCCCN(CCCC)C(=O)C[n+]1cccc(/C=N/O)c1	0.1	1.1	3.3	-21.0	-22.1	i
O=C(O)c1ccccc1NSc1ccccc1[N+](=O)[O-]	0.0	-2.1	15.8	-5.3	-4.5	i
COC(=O)/C(=C\Nc1ccc(Oc2ccc(F)cc2F)nc1)NC(=O)c1ccccc1	.	.	.	-1.6	2.6	i
CCOC(=O)c1nn(-c2cccc(Cl)c2)c2nc(Nc3ccccc3)cc(=O)n12	-0.2	-0.9	34.4*	-9.4	-12.6	i
COCCn1c(-c2ccccc2Cl)nc2c(c(=O)c3ccccc3n2C)c1=O	2.5	8.7	30.6*	11.1	-4.0	i
O=C(Cn1cc2c(n1)CCCC2)NCc1ccccn1	0.7	9.2	-0.7	-20.7	48.5*	i
N#Cc1nc(COc2ccc(F)cc2)oc1N1CCC(Cc2ccccc2)CC1	0.7	3.8	9.8	-14.9	50.3*	.
C/C(=N\NS(=O)(=O)c1ccccc1)c1cccc(NC(=O)c2cccc(Cl)c2)c1	-0.1	0.1	47.3*	-6.6	-14.6	i
CC(=O)Nc1ccc(-c2csc(NC(=O)c3ccc(C)o3)n2)cc1	0.6	0.7	38.5*	-12.5	-39.0	i
Cc1c(-c2ccncc2)oc2ccc(Br)cc2c1=O	0.9	11.7	-12.2	-31.1	-6.2	i
CCC(C)(C)c1ccc(OCCCC[n+]2cccc(C)c2C)c(C(C)(C)CC)c1	.	.	.	-16.8	49.2*	i
COC(=O)[C@H](Cc1ccccc1)NC(=O)O[C@@H]1C(=O)c2cc(OC)ccc2O[C@H]1c1ccc(OC)c(Br)c1	1.5	5.1	32.3*	-22.6	-4.0	.
COc1ccc(CNC(=O)c2cc(-c3ccncc3)nc3c(C)cc(C)cc23)cc1OC	6.0	19.5	-4.4	-18.2	8.8	i
CCOC(=O)C1=C(C)OC(N)=C(C#N)C1c1cc2ccccc2nc1N1CCCCC1 (stereo not drawn)	0.9	3.6	-9.4	-5.0	81.4*	i
CCOC(=O)C1=C(O)CSC1=Nc1ccc(Cl)cc1	0.0	0.8	13.8	-17.9	+	i
O=C(NCc1cccnc1)C(=O)C1C(=O)Nc2ccccc21 (stereo not drawn)	.	.	.	-9.7	-3.1	i
CC(C)(CO)CNC(=O)CC1C(=O)NCCN1CC(c1ccccc1)c1ccccc1 (stereo not drawn)	5.9	0.4	31.7*	-19.9	11.7	i
CC1(C)C[C@H](O)[C@@]23C[C@@H](OC2=O)[C@]2(C)C(=CCC4[C@@]5(C)CC[C@H](O)C(C)(C)C5CC[C@]42C)[C@@H]3C1 (stereo partly drawn)	.	.	.	.	.	i
O=C(OCCN=C1NS(=O)(=O)c2ccccc21)c1ccco1	1.0	2.0	3.6	-19.9	5.4	i
O=S(=O)(c1cc(Cl)ccc1Cl)n1ccnc1	-0.2	-0.7	4.1	-26.2	146.9*	i
Cc1cc(NS(=O)(=O)c2ccc(Cl)cc2)nn1CC(=O)NCc1ccco1	0.0	-0.1	4.9	-6.9	55.3*	i
O=C(O)COc1ccc(S(=O)(=O)c2ccc(OCC(=O)O)cc2)cc1	-2.0	-2.3	5.6	-18.8	34.9*	.
Cn1c(SCC(=O)Nc2cccc(S(=O)(=O)NC3=NCCCCC3)c2)nnc1-c1ccccc1	-0.2	-1.2	4.9	4.4	-0.5	i
O=C(O)CCC(=O)N1CCOc2ccc(Cl)cc21	0.4	2.8	-1.4	-26.8	36.8*	i
SMILES	ABCB1 inh	ABCG2 inh	Arbovirus anti	Furin inh	p47phox inh	HSV replic up
Cc1ccc(Oc2nnc(-c3ccccc3)c3ccccc23)cc1	1.3	8.7	-11.4	-8.5	-4.8	.
Cn1c(O)c(N=NC(=O)c2cc(-c3cccs3)nc3ccccc23)c2ccccc21	1.3	3.2	-20.1	-11.1	-11.6	i
COc1cc(/C=C(\C#N)c2nc3ccc(C)cc3[nH]2)c([N+](=O)[O-])cc1OC	3.0	3.4	-3.2	-10.8	15.7	i
O=c1[nH]n2c(=O)c3c([nH]c2c1N=Nc1cccc(Cl)c1)CCCC3	-0.2	-0.6	39.6*	8.3	-12.1	i
O=C(NC1=NCCS1)c1ccc(Cl)c(S(=O)(=O)N2CCCCC2)c1	0.4	1.9	5.1	-11.3	-10.0	i
O=c1c2ccccc2nc(/C=C/c2ccc([N+](=O)[O-])o2)n1CCCO	1.9	11.0	-39.0	-7.8	34.9*	i
CCOC(=O)C1=C(O)CSC1=Nc1ccccc1	-0.3	5.0	0.9	-12.7	-45.6	i
